Experimental data reported in ChEMBL document CHEMBL1126849, “Synthesis of A-ring fluorinated derivatives of (17 alpha,20E/Z)-[125I]iodovinylestradiols: effect on receptor binding and receptor-mediated target tissue uptake” (J Med Chem, 1993).

Columns and labels:
[1] = test system: Rattus norvegicus; experiment: Biodistribution in thyroid of immature female rat after 1 hr administration of 3 micro Ci (111 kBq) in the absence of 60 microg estradiol; type: ADME, organism-based, Thyroid gland; settings: in vivo
Method in brief: (§1)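 Immature female Long Evans rats (21–24 days, 45–70 g), three to five per group, given 125I-labeled steroid (3 μCi, 111 kBq) by lateral tail vein without anesthesia. Vehicle: ethanol diluted in saline with 1% Tween-80, final ethanol 9%, 0.22 μm filtered. +E2 groups received 60 μg unlabeled estradiol co-injected. Killed under ether at set times; tissues KCl-washed, blotted, weighed, gamma counted; %ID/g, mean with SE.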

[2] = test system: Rattus norvegicus; experiment: Biodistribution in muscle of immature female rat after 5 hour administration of 3 micro Ci (111 kBq) in the absence of 60 microg estradiol; type: ADME, organism-based, Muscle tissue; settings: in vivo; method in brief: as §1
[3] = test system: Rattus norvegicus; experiment: Biodistribution in liver of immature female rat after 1 hr administration of 3 micro Ci (111 kBq) in the presence of (+E2); type: ADME, organism-based; settings: in vivo
Method in brief: (§2)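 Immature female Long Evans rats (21–24 days, 45–70 g), unanesthetized in retention cages, given 3 µCi (111 kBq) 125I-labeled steroid i.v. via lateral tail vein. Vehicle was ethanol diluted in saline containing 1% Tween-80, giving 9% ethanol final. The blocking group received 60 µg unlabeled estradiol co-injected. Rats were killed under ether by axillary bleeding, and tissues were KCl-washed and gamma-counted. Data are %ID/g, mean ± SE, n=3–5.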

[4] = test system: Rattus norvegicus; experiment: Biodistribution in fat of immature female rat after 3 hour administration of 3 micro Ci (111 kBq) in the absence of 60 microg estradiol; type: ADME, organism-based, Adipose tissue; settings: in vivo; method in brief: as §2
[5] = test system: Rattus norvegicus; experiment: Biodistribution in spleen of immature female rat after 1 hr administration of 3 micro Ci (111 kBq) in the presence of (+E2); type: ADME, organism-based; settings: in vivo; method in brief: as §1
[6] = test system: Rattus norvegicus; experiment: Biodistribution in uterus of immature female rat after 1 hr administration of 3 micro Ci (111 kBq) in the presence of (+E2); type: ADME, organism-based; settings: in vivo
Method in brief: (§3)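 Immature female Long Evans rats (21–24 days, 45–70 g), 3–5 per group, unanesthetized in retention cages, given 3 μCi (111 kBq) 125I-labeled steroid by lateral tail vein. Vehicle: ethanol diluted with saline containing 1% Tween-80, final ethanol 9%. +E2 group co-injected 60 μg unlabeled estradiol (1 h only). Killed under ether; tissues KCl-washed, weighed, gamma-counted. Output: %ID/g (mean, SE) and uterus to blood or nontarget (muscle, spleen, lungs) ratios.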

[7] = test system: Rattus norvegicus; experiment: Biodistribution in muscle of immature female rat after 12 hour administration of 3 micro Ci (111 kBq) in the absence of 60 microg estradiol; type: ADME, organism-based, Muscle tissue; settings: in vivo; method in brief: as §1
[8] = test system: Rattus norvegicus; experiment: Biodistribution in uterus / blood of immature female rat after 3 hour administration of 3 micro Ci (111 kBq) in the absence of 60 microg estradiol; type: ADME, organism-based; settings: in vivo
Method in brief: (§4)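 Same in vivo procedure: immature female Long Evans rats (21–24 days), three to five per group, 3 μCi (111 kBq) tracer i.v. via tail vein in 9% ethanol/saline/1% Tween-80, ± 60 μg estradiol co-injected at 1 h. Uterus %ID/g (gamma counting) divided by blood, or by nontarget organ (muscle, spleen, lungs), %ID/g to give ratios.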

[9] = test system: Rattus norvegicus; experiment: Biodistribution in uterus / blood of immature female rat after 12 hour administration of 3 micro Ci (111 kBq) in the absence of 60 microg estradiol; type: ADME, organism-based; settings: in vivo; method in brief: as §4
[10] = test system: Rattus norvegicus; experiment: Biodistribution in muscle of immature female rat after 1 hr administration of 3 micro Ci (111 kBq) in the presence of (+E2); type: ADME, organism-based, Muscle tissue; settings: in vivo; method in brief: as §1
[11] = test system: Rattus norvegicus; experiment: Biodistribution in uterus of immature female rat after 3 hour administration of 3 micro Ci (111 kBq) in the absence of 60 microg estradiol; type: ADME, organism-based; settings: in vivo; method in brief: as §3
[12] = test system: Rattus norvegicus; experiment: Biodistribution in fat of immature female rat after 12 hour administration of 3 micro Ci (111 kBq) in the absence of 60 microg estradiol; type: ADME, organism-based, Adipose tissue; settings: in vivo; method in brief: as §2
[13] = test system: Rattus norvegicus; experiment: Biodistribution in uterus of immature female rat after 5 hour administration of 3 micro Ci (111 kBq) in the absence of 60 microg estradiol; type: ADME, organism-based; settings: in vivo; method in brief: as §3
[14] = test system: Rattus norvegicus; experiment: Biodistribution in lungs of immature female rat after 1 hr administration of 3 micro Ci (111 kBq) in the absence of 60 microg estradiol; type: ADME, organism-based, Lung; settings: in vivo; method in brief: as §2
[15] = test system: Rattus norvegicus; experiment: Biodistribution in kidney of immature female rat after 1 hr administration of 3 micro Ci (111 kBq) in the absence of 60 microg estradiol; type: ADME, organism-based; settings: in vivo; method in brief: as §2
[16] = test system: Rattus norvegicus; experiment: Biodistribution in liver of immature female rat after 12 hour administration of 3 micro Ci (111 kBq) in the absence of 60 microg estradiol; type: ADME, organism-based; settings: in vivo; method in brief: as §2
[17] = test system: Rattus norvegicus; experiment: Biodistribution in blood of immature female rat after 5 hour administration of 3 micro Ci (111 kBq) in the absence of 60 microg estradiol; type: ADME, organism-based; settings: in vivo; method in brief: as §2
[18] = test system: Rattus norvegicus; experiment: Biodistribution in fat of immature female rat after 5 hour administration of 3 micro Ci (111 kBq) in the absence of 60 microg estradiol; type: ADME, organism-based, Adipose tissue; settings: in vivo; method in brief: as §2
[19] = test system: Rattus norvegicus; experiment: Biodistribution in liver of immature female rat after 3 hour administration of 3 micro Ci (111 kBq) in the absence of 60 microg estradiol; type: ADME, organism-based; settings: in vivo; method in brief: as §2
[20] = test system: Rattus norvegicus; experiment: Biodistribution in muscle of immature female rat after 3 hour administration of 3 micro Ci (111 kBq) in the absence of 60 microg estradiol; type: ADME, organism-based, Muscle tissue; settings: in vivo; method in brief: as §1
[21] = test system: Rattus norvegicus; experiment: Biodistribution in uterus / blood of immature female rat after 1 hr administration of 3 micro Ci (111 kBq) in the presence of (+E2); type: ADME, organism-based; settings: in vivo; method in brief: as §4
[22] = test system: Rattus norvegicus; experiment: Biodistribution in liver of immature female rat after 1 hr administration of 3 micro Ci (111 kBq) in the absence of 60 microg estradiol; type: ADME, organism-based; settings: in vivo; method in brief: as §2
[23] = test system: Rattus norvegicus; experiment: Biodistribution in uterus / spleen, muscle, lungs of immature female rat after 5 hour administration of 3 micro Ci (111 kBq) in the absence of 60 microg estradiol; type: ADME, organism-based; settings: in vivo; method in brief: as §3
[24] = test system: Rattus norvegicus; experiment: Biodistribution in lungs of immature female rat after 5 hour administration of 3 micro Ci (111 kBq) in the absence of 60 microg estradiol; type: ADME, organism-based, Lung; settings: in vivo; method in brief: as §1
[25] = test system: Rattus norvegicus; experiment: Biodistribution in kidney of immature female rat after 5 hour administration of 3 micro Ci (111 kBq) in the absence of 60 microg estradiol; type: ADME, organism-based; settings: in vivo; method in brief: as §2
[26] = test system: Rattus norvegicus; experiment: Biodistribution in uterus / spleen, muscle, lungs of immature female rat after 3 hour administration of 3 micro Ci (111 kBq) in the absence of 60 microg estradiol; type: ADME, organism-based; settings: in vivo; method in brief: as §3
[27] = target: T1, Estrogen receptor (Mus musculus) (UniProt O08537+P19785); experiment: Relative binding affinity (RBA) for murine cytoplasmic estrogen receptor at 4C for 18 hr; type: protein assay
Method in brief: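 Competitive binding on murine uterine cytoplasmic extract with 20 nM [3H]estradiol and competitor steroids at 2 nM–20 μM, incubated 18 h at 0–4 °C. RBA = 100 × ratio of […] concentration giving 50% competition for specific binding. Mean of three experiments with SD.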

[28] = target: T1, Estrogen receptor (Mus musculus); experiment: Relative binding affinity (RBA) for murine cytoplasmic estrogen receptor at 4C for 2 hr; type: protein assay
Method in brief: (§5)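 Murine uterine cytoplasmic extract incubated 2 h at 4 °C or at 25 °C with 20 nM [3H]estradiol and competitors at 2 nM–20 μM. RBA is taken as 100 × the ratio of competitor to unlabeled estradiol concentration needed for 50% competition of specific [3H]estradiol binding.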

[29] = target: T1, Estrogen receptor (Mus musculus); experiment: Relative binding affinity (RBA) for murine cytoplasmic estrogen receptor at 25 degree C for 2 hr; type: protein assay; method in brief: as §5

T1 sequence (O08537 whole entry, looked up): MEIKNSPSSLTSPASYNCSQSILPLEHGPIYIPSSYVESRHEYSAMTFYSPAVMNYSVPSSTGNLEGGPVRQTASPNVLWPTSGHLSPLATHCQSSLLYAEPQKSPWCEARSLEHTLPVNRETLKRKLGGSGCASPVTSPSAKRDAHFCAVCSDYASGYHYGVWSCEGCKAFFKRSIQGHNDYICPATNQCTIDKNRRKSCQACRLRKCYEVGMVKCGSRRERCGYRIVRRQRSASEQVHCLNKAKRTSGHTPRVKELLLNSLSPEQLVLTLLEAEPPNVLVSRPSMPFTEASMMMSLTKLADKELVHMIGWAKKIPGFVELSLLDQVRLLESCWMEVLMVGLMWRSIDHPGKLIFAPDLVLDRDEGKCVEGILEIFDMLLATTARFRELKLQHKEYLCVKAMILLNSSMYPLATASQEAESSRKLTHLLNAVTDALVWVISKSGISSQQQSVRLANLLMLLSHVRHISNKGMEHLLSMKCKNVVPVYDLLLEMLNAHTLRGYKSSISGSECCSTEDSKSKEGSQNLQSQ
T1 sequence (P19785 whole entry, looked up): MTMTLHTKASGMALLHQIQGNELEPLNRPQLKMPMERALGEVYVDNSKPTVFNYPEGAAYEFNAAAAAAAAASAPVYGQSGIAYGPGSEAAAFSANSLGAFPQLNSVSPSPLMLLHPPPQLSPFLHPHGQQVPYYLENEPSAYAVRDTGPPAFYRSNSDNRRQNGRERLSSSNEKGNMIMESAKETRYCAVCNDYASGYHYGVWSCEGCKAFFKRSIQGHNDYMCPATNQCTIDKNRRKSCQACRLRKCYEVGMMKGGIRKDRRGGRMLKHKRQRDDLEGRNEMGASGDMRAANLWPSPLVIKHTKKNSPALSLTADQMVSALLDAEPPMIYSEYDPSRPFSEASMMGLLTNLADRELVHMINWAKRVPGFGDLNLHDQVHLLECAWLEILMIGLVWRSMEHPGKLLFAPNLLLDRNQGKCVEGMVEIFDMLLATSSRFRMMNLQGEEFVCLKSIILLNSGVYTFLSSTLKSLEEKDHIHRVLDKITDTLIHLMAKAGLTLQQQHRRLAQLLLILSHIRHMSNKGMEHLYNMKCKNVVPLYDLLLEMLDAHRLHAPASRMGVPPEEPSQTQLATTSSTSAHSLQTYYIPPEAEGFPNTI

Row | Structure (SMILES) | ID/g [1] [%] | ID/g [2] [%] | ID/g [3] [%] | ID/g [4] [%] | ID/g [5] [%] | ID/g [6] [%] | ID/g [7] [%] | uterus to blood %ID/g ratio (unitless) [8] [%] | Uterus-to-blood radioactivity ratio (dimensionless) [9] [%] | ID/g [10] [%] | ID/g [11] [%] | ID/g [12] [%] | ID/g [13] [%] | ID/g [14] [%] | ID/g [15] [%] | ID/g [16] [%] | ID/g [17] [%] | ID/g [18] [%] | ID/g [19] [%] | ID/g [20] [%] | also measured
1 | C[C@@H]1Cc2c(ccc(O)c2F)[C@H]2CC[C@@]3(C)[C@@H](CC[C@@]3(O)/C=C\I)[C@H]12 | 145 | 0.34 | 1.54 | 1.42 | 0.69 | 0.5 | 0.16 | 10.6 | 16.64 | 0.44 | 4.11 | 0.89 | 4.39 | 0.71 | 1.07 | 0.8 | 0.36 | 1.7 | 1.18 | 0.28 | uterus/blood %ID/g ratio [21]: 1.16%; ID/g [22]: 1.35%; ID/g [23]: 9.44%; ID/g [24]: 0.48%; ID/g [25]: 0.67%; Uterus to nontarget tissue (spleen, muscle, lungs) uptake ratio [26]: 8.32%
2 | C[C@]12CC[C@@H]3c4ccc(O)c(F)c4CC[C@H]3[C@@H]1CC[C@@]2(O)/C=C/I | 71.61 | 0.14 | 3.06 | 1.59 | 0.51 | 0.77 | 0.06 | 4.56 | 2.76 | 0.58 | 4.24 | 0.3 | 1.82 | 0.89 | 0.93 | 0.59 | 0.26 | 1.67 | 2.2 | 0.31 | RBA [27]: 55.9; RBA [28]: 58.7; RBA [29]: 29.1; uterus/blood %ID/g ratio [21]: 1.02%; ID/g [22]: 2.91%; uterus to nontarget tissue ratio [23]: 10.41%; ID/g [24]: 0.28%; ID/g [25]: 0.26%; Uterus to nontarget tissue (spleen, muscle, lungs) uptake ratio [26]: 11.38%
3 | C[C@]12CC[C@@H]3c4ccc(O)c(F)c4CC[C@H]3[C@@H]1CC[C@@]2(O)/C=C\I | 42.2 | 0.38 | 3.04 | 1.96 | 0.56 | 0.86 | 0.37 | 17.08 | 27.32 | 0.51 | 7.96 | 0.75 | 10.22 | 1.89 | 1.87 | 1.78 | 0.47 | 1.71 | 1.95 | 0.82 | RBA [27]: 66.9; RBA [28]: 47.4; RBA [29]: 203; uterus/blood %ID/g ratio [21]: 1.65%; ID/g [22]: 3.49%; uterus to nontarget tissue ratio [23]: 28.59%; ID/g [24]: 0.56%; ID/g [25]: 0.58%; Uterus to nontarget tissue (spleen, muscle, lungs) uptake ratio [26]: 12.16%
